Reference: ChEMBL document CHEMBL3244192, “Antiallergic activity of tetracyclic derivatives of quinoline-2-carboxylic acids. 1” (1978)
The source made the active and inactive calls. No cut-off for these calls is given here.

Columns and labels:
Rattus norvegicus [1] = assay: Antiallergic activity in egg albumin-sensitized Sprague-Dawley rat assessed as inhibition of passive cutaneous anaphylaxis at 25 to 50 mg/kg, po administered 15 mins prior to egg albumin and Evans blue dye challenge; format: functional, organism-based
Procedure, shortened: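 Rats were passively sensitized by intradermal mid-dorsal injection of antibody. The antibody came from rats sensitized to egg albumin with Bordetella pertussis adjuvant, and sensitivity developed over 24 h. Compound was given orally before iv egg albumin plus Evans blue. Blue weal size and intensity were compared with untreated rats to give percent inhibition.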

Rattus norvegicus [2] = assay: Antiallergic activity in egg albumin-sensitized Sprague-Dawley rat assessed as inhibition of passive cutaneous anaphylaxis compound administered ip 5 mins prior to egg albumin and Evans blue dye challenge; format: functional; conditions: for minimal effective dose: read-out: MED; for ED50: read-out: ID50 (the source's name)
Procedure, shortened: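 Antibody from egg albumin/B. pertussis-sensitized rats was injected intradermally in the mid-dorsal region, then 24 h allowed. Drug was given ip, then iv egg albumin plus Evans blue. Weal size and intensity were scored against untreated controls. Initial doses were 50 or 25 mg/kg, then 10, 5, 2.5 and 1.25 mg/kg, with n = 6 per group. MED was the lowest significant ip dose (p ≤ 0.05, Student's t). ID50 was reported with 95% confidence limits.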

Rattus norvegicus [3] = assay: Antiallergic activity in egg albumin-sensitized Sprague-Dawley rat assessed as inhibition of passive cutaneous anaphylaxis compound administered prior to egg albumin and Evans blue dye challenge; conditions: read-out: MED

Compound | inhibition (Rattus norvegicus [1]) | minimal effective dose (Rattus norvegicus [2]) | minimal effective dose (Rattus norvegicus [3]) | ED50 (Rattus norvegicus [2])
O=C(O)c1cc(=O)c2cc(Cl)cc(C(=O)c3ccccc3)c2[nH]1 | inactive | 50 mg/kg |  | 
COC(=O)c1cc(=O)c2cccc(C(C)=O)c2[nH]1 |  |  | 25 mg/kg | 
O=C(O)c1cc(=O)c2cc([S+]([O-])c3ccccc3)ccc2[nH]1 (stereo not given) | inactive | 25 mg/kg |  | 
COC(=O)c1cc(=O)c2cccc(S(=O)(=O)c3ccccc3)c2[nH]1 | inactive |  |  | 
O=C(O)c1cc(=O)c2cc(Sc3ccccc3)ccc2[nH]1 | inactive | > 50 mg/kg |  | 
COC(=O)c1cc(=O)c2cc([S+]([O-])c3ccccc3)ccc2[nH]1 (stereo not given) | inactive |  |  | 
O=C(c1ccccc1)c1ccc2[nH]c(C(=O)[O-])cc(=O)c2c1.[Na+] | inactive | 10 mg/kg |  | 
O=C(O)c1cc(=O)c2ccc3c(c2[nH]1)C(=O)c1ccccc1-3 | inactive |  |  | 2.8 mg/kg
CC(=O)c1ccc2[nH]c(C(=O)O)cc(=O)c2c1 | inactive | 25 mg/kg |  | 
O=C(c1ccccc1)c1ccc2c(=O)cc(C(=O)O)[nH]c2c1 | inactive | 25 mg/kg |  | 
COC(=O)c1cc(=O)c2cccc(C(=O)c3ccc(C)cc3)c2[nH]1 | inactive |  |  | 
O=C(O)c1cc(=O)c2cccc(C(=O)c3ccccc3)c2[nH]1 | inactive | 25 mg/kg |  | 
COC(=O)c1cc(=O)c2cccc(Sc3ccccc3)c2[nH]1 | inactive |  |  | 
O=C(O)c1cc(=O)c2cc(S(=O)(=O)c3ccccc3)ccc2[nH]1 | inactive | > 25 mg/kg |  | 
Cc1ccc(C(=O)c2cccc3c(=O)cc(C(=O)O)[nH]c23)cc1 | inactive | 25 mg/kg |  | 
O=C(O)c1cc(=O)c2ccc(S(=O)(=O)c3ccccc3)cc2[nH]1 | inactive | > 25 mg/kg |  | 
O=C(O)c1cc(=O)c2ccc3c(c2[nH]1)-c1ccccc1C3=O | inactive | > 25 mg/kg |  | 
COC(=O)c1cc(=O)c2ccc(Sc3ccccc3)cc2[nH]1 | inactive |  |  | 

Compound | inhibition (Rattus norvegicus [1]) | minimal effective dose (Rattus norvegicus [2]) | minimal effective dose (Rattus norvegicus [3]) | ED50 (Rattus norvegicus [2])
COC(=O)c1cc(=O)c2ccc3c(c2[nH]1)-c1ccccc1C3=O | inactive |  |  | 
O=C(O)c1cc(=O)c2ccccc2[nH]1 [TRANSTORINE] | inactive | 50 mg/kg |  | 
O=C(O)c1cc(=O)c2cccc(Sc3ccccc3)c2[nH]1 | inactive | 25 mg/kg |  | 
O=C(O)c1cc(=O)c2cccc(S(=O)(=O)c3ccccc3)c2[nH]1 | inactive | 10 mg/kg |  | 
COC(=O)c1cc(=O)c2cc(C(=O)c3ccccc3)ccc2[nH]1 | inactive |  |  | 
COC(=O)c1cc(=O)c2ccc(C(C)=O)cc2[nH]1 | inactive |  |  | 
O=C([O-])c1cc(=O)c2c(OCC(O)COc3cccc4oc(C(=O)[O-])cc(=O)c34)cccc2o1.[Na+].[Na+] [CROMOLYN SODIUM] | inactive |  |  | 2.6 mg/kg
COC(=O)c1cc(=O)c2cc(S(=O)(=O)c3ccccc3)ccc2[nH]1 | inactive |  |  | 
COC(=O)c1cc(=O)c2ccc3c(c2[nH]1)C(=O)c1ccccc1-3 | inactive |  |  | 
COC(=O)c1cc(=O)c2ccc(C(=O)c3ccccc3)cc2[nH]1 | inactive |  |  | 
COC(=O)c1cc(=O)c2cc(Sc3ccccc3)ccc2[nH]1 | inactive |  |  | 
COC(=O)c1cc(=O)c2cc(Cl)cc(C(=O)c3ccccc3)c2[nH]1 | inactive |  |  | 
COC(=O)c1cc(=O)c2cccc(C(=O)c3ccccc3)c2[nH]1 | inactive |  |  | 
O=C(O)c1cc(=O)c2ccc(Sc3ccccc3)cc2[nH]1 | inactive | > 25 mg/kg |  | 
CC(=O)c1cccc2c(=O)cc(C(=O)O)[nH]c12 | inactive | 25 mg/kg |  | 
COC(=O)c1cc(=O)c2ccc(S(=O)(=O)c3ccccc3)cc2[nH]1 | inactive |  |  | 
COC(=O)c1cc(=O)c2cc(C(C)=O)ccc2[nH]1 | inactive |  |  | 
CC(=O)c1ccc2c(O)cc(C(=O)O)nc2c1 | inactive | 10 mg/kg |  | 
